The list is not random: actives were taken first. Their share in the collection is about 2.3%.
TRPC4 block: TRPC4 (mouse) channel inhibition. Q9QUQ5. HEK293 TRPC4beta/mu-opioid, DAMGO-evoked Fluo4 calcium flux; stronger effect = lower value. B-score at 10 µM. 0.39% of 300,000 active. AID 2247;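 active = B-score over 3 SD under the library average, no early fluorescence shift, positive overall ratio signal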
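Assay system: Stable TRPC4beta/mu-opioid receptor HEK293 cells | Reagent: DAMGO in two steps, submaximal then maximal | Compound dosing: Single concentration per test compound | Signal: Fluo4 Ca2+ flux fluorescence | Evaluation: Per-well B score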
TRPC4 agonist: opens the mouse TRPC4 cation channel | Q9QUQ5 | HEK293 TRPC4beta/mu-opioid, Fluo4 calcium fluorescence; stronger effect = higher value | B-score at 10 µM | 0.49% of 310,000 active | AID 2237;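 active = B-score above 5 SD of library B-scores, and initial fluorescence ratio not above library mean plus 5 SD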;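 also: positive B-score marks a calcium rise read as TRPC4 activation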
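Assay system – TRPC4beta and mu-opioid receptor HEK293 stable cells · Measured by – Fluo4 fluorescence, kinetic · Schedule – dye loading 45 min room temperature, 110 s kinetic read · Read-out – B-scored integrated calcium fluorescence ratio · Controls – buffer and maximal DAMGO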
TRPC6 inhibitor: mouse TRPC6 channel inhibition; Q61143; HEK293-TRPC6, membrane potential dye, ACh-evoked depolarization; stronger effect = lower value; B-score at 10 µM; 1.1% of 310,000 active; AID 2553;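 active = B-score under library mean minus 3 SD, initial fluorescence not abnormally high, positive integrated signal ratio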;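 also: B-score derived from integrated fluorescence ratio over the kinetic read; more negative B-score means stronger inhibition of depolarization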
Target sequence (Q61143 whole entry, looked up): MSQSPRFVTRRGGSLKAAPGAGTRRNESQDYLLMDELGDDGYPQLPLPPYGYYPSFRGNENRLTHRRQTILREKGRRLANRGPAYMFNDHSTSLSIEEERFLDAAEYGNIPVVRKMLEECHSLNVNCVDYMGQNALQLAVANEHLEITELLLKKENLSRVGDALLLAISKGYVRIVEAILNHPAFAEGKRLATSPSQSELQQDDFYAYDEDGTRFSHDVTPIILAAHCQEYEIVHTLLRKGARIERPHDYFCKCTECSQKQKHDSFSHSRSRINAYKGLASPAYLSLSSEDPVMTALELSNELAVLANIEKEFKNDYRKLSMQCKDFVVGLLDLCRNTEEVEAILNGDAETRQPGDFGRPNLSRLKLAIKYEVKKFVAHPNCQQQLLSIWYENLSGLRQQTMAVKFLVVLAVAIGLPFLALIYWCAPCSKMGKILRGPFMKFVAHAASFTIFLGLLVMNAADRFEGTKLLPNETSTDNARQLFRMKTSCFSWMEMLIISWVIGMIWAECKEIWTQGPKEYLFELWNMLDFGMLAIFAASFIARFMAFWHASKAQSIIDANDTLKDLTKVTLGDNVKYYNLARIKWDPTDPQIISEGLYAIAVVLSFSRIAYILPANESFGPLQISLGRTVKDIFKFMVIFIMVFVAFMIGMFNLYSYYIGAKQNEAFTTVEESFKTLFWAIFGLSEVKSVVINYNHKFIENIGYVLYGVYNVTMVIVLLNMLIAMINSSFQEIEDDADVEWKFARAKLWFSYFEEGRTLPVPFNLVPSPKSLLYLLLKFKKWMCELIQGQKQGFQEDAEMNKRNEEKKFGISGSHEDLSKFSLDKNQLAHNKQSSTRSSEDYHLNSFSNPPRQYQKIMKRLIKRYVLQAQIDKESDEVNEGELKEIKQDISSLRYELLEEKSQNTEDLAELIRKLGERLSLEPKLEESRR
TRPC6 act: activates the mouse TRPC6 cation channel; Q61143; HEK293-TRPC6 membrane potential dye fluorescence; stronger effect = higher value; B-score at 10 µM; 0.13% of 310,000 active; AID 2550;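 active = B-score of the integrated fluorescence ratio above library mean plus 3 SD, and starting fluorescence ratio within library mean plus 5 SD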;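 also: higher score means more depolarization so channel activation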
TRPC4 potent: allosterically enhances the mouse TRPC4 cation channel. B-score at 10 µM. AID 2227. 0.42% of 310,000 active. HEK293 TRPC4beta/mu-opioid, DAMGO EC20, Fluo-4 Ca2+ flux; stronger effect = higher value. Q9QUQ5;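 active = B-score of calcium response area above 5 SD of library B-scores, with initial fluorescence ratio within 5 SD of library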;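 also: B-score of integrated fluorescence ratio over time as area under calcium response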
TRPC4 sel inh 2: mouse TRPC4 off-target activity of TRPC6 inhibitors, second screen; shares compounds with TRPC6 inhibitor; HEK293 TRPC4/MOR, membrane potential dye fluorescence; channel activated by saturating DAMGO dose; AID 2776; 42% of 920 active; inhibition, % at 10 µM;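 active = compounds whose fluorescence signal differed from control wells by over 3 SD, either direction, in both duplicate plates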
TRPC4 spec: selectivity of TRPC6 inhibitors: effect on mouse TRPC4; shares compounds with TRPC6 inhibitor; HEK293 TRPC4/mu-opioid, membrane potential fluorescence; activity change, negative = inhibition, % at 10 µM; 61% of 920 active; AID 2777;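 active = rise or fall in signal beyond 3 SD of buffer-only wells in both replicate plates, either sign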;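 also: integrated kinetic ratio of fluorescence range over baseline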
HEK293 MPD ctr 2-1: parental HEK293 nonspecific activity of TRPC6 inhibitors, second screen; signal change vs control, % at 10 µM; parental HEK293 membrane potential dye fluorescence; maximal acetylcholine challenge after compound addition; shares compounds with TRPC6 inhibitor; 31% of 920 active;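 active = membrane potential signal moving either way by over 3 SD of the maximum-effect control, in both duplicate plates, meaning non-specific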
HEK293 MPD ctr-1: counter-screen for TRPC6 inhibitors: effect in parental HEK293 cells; shares compounds with TRPC6 inhibitor; parental HEK293 membrane potential dye fluorescence; membrane potential signal change, % at 10 µM; 60% of 920 active;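 active = membrane potential signal shifting up or down by more than 3 SD of buffer-only wells, on both duplicate plates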
HEK293 MPD ctr-2: counter-screen for TRPC6 modulators: effect in parental HEK293 cells. membrane potential signal change, % at 10 µM. membrane potential dye fluorescence. 51% of 2,400 active. shares compounds with TRPC6 inhibitor;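 active = membrane potential signal moves up or down beyond 5 SD from buffer-only wells, on both duplicate plates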
HEK293 MPD ctr 2-2: parental HEK293 nonspecific activity of TRPC6 modulators, second screen. shares compounds with TRPC6 inhibitor. membrane potential dye fluorescence; after compound, maximal acetylcholine stimulation. inhibition, % at 10 µM. 14% of 2,400 active. AID 488926;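 active = membrane potential signal drops by more than 5 SD from the mean control signal, in both duplicate plates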;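 also: plate controls were acetylcholine ECmax control wells for no effect and buffer only wells for full effect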
TRPC4/MOR mod: tests whether TRPC6 modulators also affect mouse TRPC4. HEK293 TRPC4/mu-opioid, membrane potential fluorescence. shares compounds with TRPC6 inhibitor. percent change from control (negative = decrease, positive = increase), % at 10 µM. 69% of 2,400 active. AID 488927;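 active = membrane potential signal moved up or down beyond 5 SD of buffer control wells, in both duplicate plates, actives on both sides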;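 also: plate controls were assay buffer wells for no effect and DAMGO maximal-effect wells for full effect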
TRPC4 ctr inh 2: second selectivity test of TRPC6 modulators against mouse TRPC4 | shares compounds with TRPC6 inhibitor | HEK293 TRPC4/mu-opioid, membrane potential dye fluorescence; stimulated with maximal-effect DAMGO | inhibition, % at 10 µM | 55% of 2,400 active;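 active = drop in membrane potential signal beyond 5 SD of the control wells in both duplicate plates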;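 also: TRPC4 counter screen for TRPC6 hits run under conditions tuned for TRPC6 not TRPC4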
TRPC6 block conf: confirmation of mouse TRPC6 inhibitors; shares compounds with TRPC6 inhibitor; HEK293-TRPC6, membrane potential dye, ACh-evoked depolarization; inhibition, % at 10 µM; 43% of 3,300 active; AID 488960;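 active = fluorescence ratio falls more than 5 SD below the full-stimulation control mean, in both duplicate runs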;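 also: integrated fluorescence ratio of peak minus minimum over baseline after agonist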
TRPC6 act confirm: confirmation of mouse TRPC6 activators. 11% of 2,800 active. AID 488961. HEK293-TRPC6 membrane potential dye fluorescence, FDSS. activation, % at 10 µM. shares compounds with TRPC6 inhibitor;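 active = ratio signal rise beyond 5 SD above unstimulated control wells' mean, seen in both duplicate runs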;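 also: plate controls were buffer EC0 wells for no effect and acetylcholine ECmax response for full effect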
* marks the source's active call; other numbers are inactive results; i = inactive; / = no result shown.

SMILES | TRPC4 block | TRPC4 agonist | TRPC6 inhibitor | TRPC6 act | TRPC4 potent | HEK293 MPD ctr-2 | HEK293 MPD ctr 2-2 | TRPC4/MOR mod | TRPC4 ctr inh 2 | TRPC6 block conf | TRPC6 act confirm | others
O=C(/C=C/c1cn(CC(O)CN2CCCCC2)c2ccccc12)c1ccccc1 (configuration not stated) | i | i | -6.38* | i | i | 294.0%* | i | i | 84.0%* | 73.5%* | /
O=C(COC(=O)c1cccc([N+](=O)[O-])c1)NCc1cccs1 | / | i | i | i | i | / | / | / | / | / | /
O=C(c1ccc(OC2CCN(Cc3ccc(C(F)(F)F)cc3)CC2)cc1)N1CCCCC1 | i | i | -6.28* | i | i | 126.0%* | i | i | 43.5%* | 66.5%* | /
O=C(COc1ccc(Br)cc1CO)Nc1ccc(F)cc1 | i | i | i | i | i | / | / | / | / | / | /
Cc1cnc(C(=O)N2CCCC(C(=O)c3ccc(Cl)cc3C)C2)cn1 (configuration not stated) | i | i | -5.35* | i | i | i | i | 14.5%* | i | 45.5%* | /
Cc1ccc(-c2n[nH]c(=S)n2Cc2ccccc2)cc1 | i | i | -5.04* | i | i | i | i | i | i | i | i
CCOC(=O)c1cnc2c(Cl)cccc2c1NCCN(C)C | i | i | -9.18* | i | i | / | / | / | / | 72.6%* | i | TRPC4 sel inh 2=68.0%*;TRPC4 spec=-26.2%*;HEK293 MPD ctr 2-1=18.0%*;HEK293 MPD ctr-1=-448.0%*
CCOC(=O)c1cc2[nH]c3ccccc3c2[n+](-c2ccc([N+](=O)[O-])cc2)c1N | i | i | i | i | i | / | / | / | / | / | /
CC(=O)N/C(=C\c1ccccc1)C(=O)OCc1cccc(S(=O)(=O)N(C)C)c1 | i | i | i | i | i | / | / | / | / | / | /
COc1cc(CN2CCN(CCCc3ccccc3)C(CCO)C2)cc(OC)c1O (configuration not stated) | i | i | i | i | i | / | / | / | / | / | /
O=C(O)C1CC(c2ccccc2)=Nc2ccccc2S1 (configuration not stated) | i | i | -5.35* | i | i | 136.5%* | i | 28.0%* | i | i | /
O=c1c2ccccc2nc(SCCN2CCCCC2)n1CCc1ccccc1 | i | i | -7.85* | i | i | / | / | / | / | 67.8%* | i | TRPC4 sel inh 2=41.5%*;TRPC4 spec=i;HEK293 MPD ctr 2-1=i;HEK293 MPD ctr-1=i
N=c1c(C(=O)NCc2ccccc2)cc2c(=O)n3ccccc3nc2n1Cc1ccco1 | i | i | i | i | i | / | / | / | / | / | /

High-throughput results deposited in PubChem BioAssay by Johns Hopkins Ion Channel Center.
